Measured values pooled from the literature.
Each line is one published result; the experiments were not run side by side.
Target: Death-associated protein kinase 1 (DAPK1, Homo sapiens, UniProt P53355)

Structure (SMILES) | read-out | technique | concentration | remaining binding [%]
O=C(NCCCN1CCOCC1)c1ccc(Nc2ncc(Cl)c(-c3ccc(Cl)s3)n2)cc1 | binding | competition with immobilised ligand | 1 µM | 22
CN(C)c1nccc(-c2cnn3ncccc23)n1 | binding |  | 1 µM | 100
CCCOc1ccc([C@H]2[C@H](C(=O)O)[C@@H](c3ccc4c(c3)OCO4)CN2CC(=O)Nc2c(CC)cccc2CC)cc1 | cell-free assay | competition with immobilised ligand | 1 µM | 90
C[C@H]1CCN(c2nccc(-c3cnn4ncccc34)n2)C1 | binding |  | 1 µM | 71
Cn1nc(C(=O)NCc2ccc(C(=O)O)cc2)cc1-c1ccc2[nH]ccc2c1 | cell-free assay | competition with immobilised ligand | 0.1 µM | 97
COc1ncc2cc3ccccc3nc2c1C#N | cell-free assay | competition with immobilised ligand | 5 µM | 95
CN(C)c1ncc(F)c(-c2cnn3ncccc23)n1 | binding |  | 1 µM | 100
Nc1ncc2c(n1)-c1c([nH]c3ccc(C#CC4CC4)cc13)CCCC2 | binding | competition with immobilised ligand | 1 µM | 87
c1ccc(N2CCN(Cc3nc4ccccc4[nH]3)CC2)nc1 | binding | competition with immobilised ligand | 1 µM | 100
COc1cnc(Nc2cccc(S(N)(=O)=O)c2)nc1N1CCN(c2ccccc2)C(=O)C1 | binding | competition with immobilised ligand | 1 µM | 95
O=C(NCCCN1CCOCC1)c1ccc(Nc2nccc(-c3cc4ccccc4s3)n2)cc1 | binding | competition with immobilised ligand | 1 µM | 18
C[C@H](c1ccc(F)cc1)N(Cc1cccc(C(=O)O)c1)C(=O)c1cnc2ccccc2c1 | cell-free assay | competition with immobilised ligand | 1 µM | 97
CN(CCCC(F)(F)F)c1nccc(-c2cnn3ncccc23)n1 | binding |  | 1 µM | 100
C[C@@H](c1ccc(-n2cnc3c(N)ncnc32)cc1)N1CCc2nn(C)c(Cc3ccccc3)c2C1=O | binding | competition with immobilised ligand | 0.1 µM | 95
CC1CCCN1c1nccc(-c2cnn3ncccc23)n1 (stereo not drawn) | binding |  | 1 µM | 99
O=C(c1ccc(Nc2ncc(Cl)c(-c3cc4ccccc4s3)n2)cc1)N1CCC(N2CCCC2)CC1 | binding | competition with immobilised ligand | 1 µM | 20
Cc1cnn2ncc(-c3ccnc(N(C)C)n3)c2c1 | binding |  | 1 µM | 74
NS(=O)(=O)c1cc(NC(=O)C2(c3ccccc3Cl)CC2)ccc1Oc1cccc(Cl)c1 | cell-free assay | competition with immobilised ligand | 1 µM | 98
O=C(Nc1c[nH]nc1C(=O)NC1CCNCC1)c1cc(F)cc(F)c1 | binding | competition with immobilised ligand | 1 µM | 100
COc1cc(-c2cn(C3CCc4c(F)cccc4N(CC(F)(F)F)C3=O)nn2)ccc1-n1cnc(C)c1 (stereo not drawn) | cell-free assay | competition with immobilised ligand | 1 µM | 99
COc1cnc(Nc2cccc(S(N)(=O)=O)c2)nc1N1CCN(c2ccccc2)CC1 | binding | competition with immobilised ligand | 1 µM | 83
